Results as given in ChEMBL document CHEMBL5653631, “A Potent and Selective ULK1 Inhibitor Suppresses Autophagy and Sensitizes Cancer Cells to Nutrient Stress” (iScience, 2018).
Blank lines part the entries; values can stand above or below the compound they belong to.

Assays:
[1] = molecular target: Serine/threonine-protein kinase PAK 6 (Homo sapiens) (UniProt Q9NQU5); assay: Inhibition of human recombinant PAK6 at 500 nM in presence of ATP by radiometric assay relative to control
[2] = molecular target: Serine/threonine-protein kinase D2 (Homo sapiens) (UniProt Q9BZL6); assay: Inhibition of human recombinant PKD2 at 500 nM related to control ULK1
[3] = molecular target: Receptor-type tyrosine-protein kinase FLT3 (Homo sapiens) (UniProt P36888); assay: Inhibition of human recombinant FLT3 at 500 nM related to control ULK1
[4] = molecular target: T1, Serine/threonine-protein kinase BRSK1 (Homo sapiens) (UniProt Q8TDC3); assay: Inhibition of human recombinant BRSK1 at 500 nM in presence of ATP by radiometric assay relative to control
T1 sequence (whole entry): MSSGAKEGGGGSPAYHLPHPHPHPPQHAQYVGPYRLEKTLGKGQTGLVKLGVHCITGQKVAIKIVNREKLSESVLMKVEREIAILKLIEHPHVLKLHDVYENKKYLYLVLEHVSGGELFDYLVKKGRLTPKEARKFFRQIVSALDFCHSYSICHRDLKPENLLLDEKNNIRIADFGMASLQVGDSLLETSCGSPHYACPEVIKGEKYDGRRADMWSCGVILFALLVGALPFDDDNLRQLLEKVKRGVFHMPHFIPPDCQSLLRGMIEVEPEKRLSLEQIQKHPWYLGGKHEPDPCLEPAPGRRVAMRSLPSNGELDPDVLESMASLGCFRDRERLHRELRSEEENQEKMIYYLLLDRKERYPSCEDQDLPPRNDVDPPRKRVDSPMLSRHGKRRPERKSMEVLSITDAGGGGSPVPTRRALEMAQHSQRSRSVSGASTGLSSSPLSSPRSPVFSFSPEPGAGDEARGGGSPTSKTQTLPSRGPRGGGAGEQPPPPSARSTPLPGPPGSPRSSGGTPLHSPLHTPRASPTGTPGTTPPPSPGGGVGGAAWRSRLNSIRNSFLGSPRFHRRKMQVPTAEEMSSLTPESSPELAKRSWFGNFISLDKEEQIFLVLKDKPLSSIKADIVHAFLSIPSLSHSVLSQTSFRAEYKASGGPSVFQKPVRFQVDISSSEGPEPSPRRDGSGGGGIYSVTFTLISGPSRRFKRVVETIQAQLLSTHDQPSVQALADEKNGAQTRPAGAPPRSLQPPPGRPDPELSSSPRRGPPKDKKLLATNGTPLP
Method in brief: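 Recombinant human kinase panel (327 kinases) run as radiometric activity assays, each kinase in duplicate at one compound concentration. Activity remaining expressed relative to vehicle control; percent inhibition taken as 100% minus % activity remaining.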

[5] = molecular target: T2, Inhibitor of nuclear factor kappa-B kinase subunit beta (Homo sapiens) (UniProt O14920); assay: Inhibition of human recombinant IKKb at 40 nM related to control ULK1
T2 sequence (whole entry): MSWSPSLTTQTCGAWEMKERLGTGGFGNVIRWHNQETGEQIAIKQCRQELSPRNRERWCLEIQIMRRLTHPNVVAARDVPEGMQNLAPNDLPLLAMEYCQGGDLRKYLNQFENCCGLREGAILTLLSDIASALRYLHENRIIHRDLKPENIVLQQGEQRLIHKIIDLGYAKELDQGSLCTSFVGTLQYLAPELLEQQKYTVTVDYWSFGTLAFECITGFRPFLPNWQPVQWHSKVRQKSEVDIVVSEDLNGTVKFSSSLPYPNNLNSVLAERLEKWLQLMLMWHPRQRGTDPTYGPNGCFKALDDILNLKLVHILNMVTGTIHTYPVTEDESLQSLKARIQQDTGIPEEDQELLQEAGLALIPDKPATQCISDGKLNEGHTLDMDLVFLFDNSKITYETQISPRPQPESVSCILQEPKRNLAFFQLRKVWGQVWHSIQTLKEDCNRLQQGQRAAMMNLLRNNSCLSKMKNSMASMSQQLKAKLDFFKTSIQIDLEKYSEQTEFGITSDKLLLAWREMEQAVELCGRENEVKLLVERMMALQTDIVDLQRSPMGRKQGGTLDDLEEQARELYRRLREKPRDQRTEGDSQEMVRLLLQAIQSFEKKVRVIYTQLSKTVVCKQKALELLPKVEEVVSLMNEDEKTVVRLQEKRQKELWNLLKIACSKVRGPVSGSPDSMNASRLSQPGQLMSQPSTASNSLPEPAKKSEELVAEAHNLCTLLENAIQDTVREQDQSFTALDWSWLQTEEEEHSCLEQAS

[6] = molecular target: T3, Dual specificity tyrosine-phosphorylation-regulated kinase 2 (Homo sapiens) (UniProt Q92630); assay: Inhibition of human recombinant DYRK2 at 40 nM related to control ULK1
T3 sequence (whole entry): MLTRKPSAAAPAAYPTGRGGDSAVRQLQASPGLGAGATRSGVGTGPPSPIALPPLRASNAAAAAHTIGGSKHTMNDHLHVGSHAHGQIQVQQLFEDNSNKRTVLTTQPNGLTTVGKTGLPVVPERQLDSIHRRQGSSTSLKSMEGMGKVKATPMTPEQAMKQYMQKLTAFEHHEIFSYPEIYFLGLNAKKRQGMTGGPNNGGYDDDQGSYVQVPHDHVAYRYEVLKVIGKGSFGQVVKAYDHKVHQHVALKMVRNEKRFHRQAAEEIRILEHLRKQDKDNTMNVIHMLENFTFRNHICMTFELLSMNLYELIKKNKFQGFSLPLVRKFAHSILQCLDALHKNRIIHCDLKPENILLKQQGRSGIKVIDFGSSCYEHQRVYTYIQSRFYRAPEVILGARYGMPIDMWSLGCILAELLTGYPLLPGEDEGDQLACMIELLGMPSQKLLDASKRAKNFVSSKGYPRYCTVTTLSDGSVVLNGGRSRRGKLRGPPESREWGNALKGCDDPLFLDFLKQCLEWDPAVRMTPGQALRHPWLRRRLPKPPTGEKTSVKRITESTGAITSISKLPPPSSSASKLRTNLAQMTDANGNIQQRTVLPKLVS

[7] = molecular target: Phosphorylase b kinase gamma catalytic chain, skeletal muscle/heart isoform (Homo sapiens) (UniProt Q16816); assay: Inhibition of human recombinant PHKg1 at 15 nM related to control ULK1
[8] = molecular target: Death-associated protein kinase 2 (Homo sapiens) (UniProt Q9UIK4); assay: Inhibition of human recombinant DAPK2 at 15 nM in presence of ATP by radiometric assay relative to control
[9] = molecular target: T4, Testis-specific serine/threonine-protein kinase 3 (Homo sapiens) (UniProt Q96PN8); assay: Inhibition of human recombinant TSSK3 at 15 nM related to control ULK1
T4 sequence (whole entry): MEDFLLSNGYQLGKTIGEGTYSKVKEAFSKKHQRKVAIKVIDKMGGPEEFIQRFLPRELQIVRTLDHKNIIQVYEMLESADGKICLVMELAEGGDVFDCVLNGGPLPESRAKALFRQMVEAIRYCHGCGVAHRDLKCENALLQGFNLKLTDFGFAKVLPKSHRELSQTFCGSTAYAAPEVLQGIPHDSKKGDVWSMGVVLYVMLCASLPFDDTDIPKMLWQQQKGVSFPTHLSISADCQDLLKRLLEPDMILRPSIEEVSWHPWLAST

Serine/threonine-protein kinase D2 (Homo sapiens), sequence (Q9BZL6 whole entry, looked up): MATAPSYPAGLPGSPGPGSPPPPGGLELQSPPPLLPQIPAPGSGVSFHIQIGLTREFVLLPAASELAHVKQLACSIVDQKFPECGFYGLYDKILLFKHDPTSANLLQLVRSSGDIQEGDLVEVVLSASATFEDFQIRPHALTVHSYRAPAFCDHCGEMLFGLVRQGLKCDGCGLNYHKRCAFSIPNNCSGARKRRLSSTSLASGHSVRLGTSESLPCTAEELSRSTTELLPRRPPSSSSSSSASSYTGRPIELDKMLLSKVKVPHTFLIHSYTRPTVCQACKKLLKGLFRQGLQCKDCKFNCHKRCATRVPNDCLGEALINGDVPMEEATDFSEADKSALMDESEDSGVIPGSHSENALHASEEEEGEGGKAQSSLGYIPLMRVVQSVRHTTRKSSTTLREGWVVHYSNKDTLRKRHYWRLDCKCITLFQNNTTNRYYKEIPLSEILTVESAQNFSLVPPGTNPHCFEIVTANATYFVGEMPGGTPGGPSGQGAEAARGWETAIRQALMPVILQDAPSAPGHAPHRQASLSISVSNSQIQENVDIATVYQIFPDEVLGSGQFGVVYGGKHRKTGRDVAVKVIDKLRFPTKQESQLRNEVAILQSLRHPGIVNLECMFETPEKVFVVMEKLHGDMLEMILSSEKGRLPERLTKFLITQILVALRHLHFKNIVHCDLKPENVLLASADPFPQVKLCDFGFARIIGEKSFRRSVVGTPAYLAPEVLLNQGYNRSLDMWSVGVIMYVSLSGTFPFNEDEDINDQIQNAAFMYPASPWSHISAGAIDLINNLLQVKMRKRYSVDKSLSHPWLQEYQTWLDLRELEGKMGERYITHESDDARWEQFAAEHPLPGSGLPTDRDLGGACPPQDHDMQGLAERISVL
Phosphorylase b kinase gamma catalytic chain, skeletal muscle/heart isoform (Homo sapiens), sequence (Q16816 whole entry, looked up, canonical isoform): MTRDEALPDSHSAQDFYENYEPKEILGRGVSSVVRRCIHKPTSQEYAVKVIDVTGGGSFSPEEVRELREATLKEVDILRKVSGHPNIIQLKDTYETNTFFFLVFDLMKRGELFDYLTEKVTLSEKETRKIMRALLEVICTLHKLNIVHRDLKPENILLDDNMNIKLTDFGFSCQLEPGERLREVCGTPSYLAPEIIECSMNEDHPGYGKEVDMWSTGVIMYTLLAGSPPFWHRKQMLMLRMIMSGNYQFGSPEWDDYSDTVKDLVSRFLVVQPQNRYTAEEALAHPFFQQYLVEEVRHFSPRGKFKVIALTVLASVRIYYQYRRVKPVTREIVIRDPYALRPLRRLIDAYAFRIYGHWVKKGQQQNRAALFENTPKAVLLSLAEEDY
Serine/threonine-protein kinase PAK 6 (Homo sapiens), sequence (Q9NQU5 whole entry, looked up): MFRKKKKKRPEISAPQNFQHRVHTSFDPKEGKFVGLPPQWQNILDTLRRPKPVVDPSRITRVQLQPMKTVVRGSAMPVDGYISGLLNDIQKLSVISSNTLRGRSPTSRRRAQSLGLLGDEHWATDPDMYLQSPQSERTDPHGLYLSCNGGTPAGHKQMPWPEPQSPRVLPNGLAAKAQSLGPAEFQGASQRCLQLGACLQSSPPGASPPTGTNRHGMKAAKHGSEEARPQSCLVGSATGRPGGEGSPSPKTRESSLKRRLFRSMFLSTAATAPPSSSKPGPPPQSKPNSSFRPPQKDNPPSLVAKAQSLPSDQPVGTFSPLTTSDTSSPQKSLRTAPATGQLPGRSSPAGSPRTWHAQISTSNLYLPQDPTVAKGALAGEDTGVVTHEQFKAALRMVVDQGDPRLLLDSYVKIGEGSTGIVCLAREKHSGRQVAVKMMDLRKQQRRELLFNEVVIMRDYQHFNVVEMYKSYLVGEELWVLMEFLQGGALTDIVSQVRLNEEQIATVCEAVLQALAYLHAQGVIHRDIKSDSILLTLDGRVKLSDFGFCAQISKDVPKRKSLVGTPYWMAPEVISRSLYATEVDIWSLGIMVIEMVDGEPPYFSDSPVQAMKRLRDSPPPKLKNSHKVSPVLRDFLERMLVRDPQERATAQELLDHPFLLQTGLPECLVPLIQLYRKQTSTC
Receptor-type tyrosine-protein kinase FLT3 (Homo sapiens), sequence (P36888 whole entry): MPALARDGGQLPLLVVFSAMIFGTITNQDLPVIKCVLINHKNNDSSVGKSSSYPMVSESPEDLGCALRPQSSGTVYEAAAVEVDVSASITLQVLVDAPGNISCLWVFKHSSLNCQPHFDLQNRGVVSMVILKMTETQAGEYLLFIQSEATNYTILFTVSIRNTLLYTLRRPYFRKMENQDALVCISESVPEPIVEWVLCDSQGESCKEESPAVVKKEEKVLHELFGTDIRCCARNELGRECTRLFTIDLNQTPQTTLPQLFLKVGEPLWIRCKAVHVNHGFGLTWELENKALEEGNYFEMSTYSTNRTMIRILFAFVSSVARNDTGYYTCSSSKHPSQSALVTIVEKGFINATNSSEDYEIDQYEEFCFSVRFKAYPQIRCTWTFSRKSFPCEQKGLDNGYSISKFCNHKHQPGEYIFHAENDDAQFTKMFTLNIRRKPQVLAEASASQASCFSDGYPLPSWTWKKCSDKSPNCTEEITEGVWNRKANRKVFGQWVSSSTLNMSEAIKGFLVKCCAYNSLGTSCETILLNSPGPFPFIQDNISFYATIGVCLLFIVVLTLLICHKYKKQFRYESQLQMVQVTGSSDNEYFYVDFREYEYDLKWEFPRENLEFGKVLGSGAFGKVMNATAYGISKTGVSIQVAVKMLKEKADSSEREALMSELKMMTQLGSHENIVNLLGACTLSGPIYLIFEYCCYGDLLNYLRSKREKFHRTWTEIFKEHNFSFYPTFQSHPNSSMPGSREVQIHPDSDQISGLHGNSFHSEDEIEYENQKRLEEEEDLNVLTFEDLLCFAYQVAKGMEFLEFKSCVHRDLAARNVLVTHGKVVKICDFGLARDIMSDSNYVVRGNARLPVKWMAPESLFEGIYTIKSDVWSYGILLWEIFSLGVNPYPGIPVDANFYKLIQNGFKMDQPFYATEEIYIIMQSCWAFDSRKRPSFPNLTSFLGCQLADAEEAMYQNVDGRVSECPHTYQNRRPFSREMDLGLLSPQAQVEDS
Death-associated protein kinase 2 (Homo sapiens), sequence (Q9UIK4 whole entry, looked up): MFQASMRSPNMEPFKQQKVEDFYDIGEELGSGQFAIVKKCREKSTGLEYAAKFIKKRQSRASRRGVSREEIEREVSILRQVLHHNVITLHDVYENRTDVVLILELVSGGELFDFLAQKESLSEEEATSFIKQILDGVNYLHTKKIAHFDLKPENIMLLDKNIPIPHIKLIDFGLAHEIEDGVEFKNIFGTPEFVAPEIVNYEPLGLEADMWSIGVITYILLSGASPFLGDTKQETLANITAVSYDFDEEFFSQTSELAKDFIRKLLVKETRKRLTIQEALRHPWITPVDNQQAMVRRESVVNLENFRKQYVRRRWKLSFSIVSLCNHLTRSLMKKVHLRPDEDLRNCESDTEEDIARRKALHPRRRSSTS

inhibition [1]: 19% | fold change (FC) [2]: 0.16 | fold change (FC) [3]: 0.77 | inhibition [4]: 2%
SMILES: CNC(=O)c1ccccc1Oc1nc(Nc2cc(OC)c(OC)c(OC)c2)ncc1Br

fold change (FC) [5]: 0 | fold change (FC) [6]: 0.15
SMILES: O=C(N[C@@H](C1CC1)C(F)(F)F)c1cc(-c2cnn3cc(-c4ccc(F)cc4)cnc23)cs1

fold change (FC) [7]: 0.58 | fold change (FC) [9]: 0.16
SMILES: CC(C)[C@H](NC(=O)c1cc(-c2cnn3cc(-c4ccc(OCCN5CCCCC5)cc4)cnc23)cs1)C(F)(F)F
inhibition [8]: 6%
